In brackets after ≈: the same amount, converted by molar mass.
Experiments:
Assay type in all cases: functional
[1] = tested on: Staphylococcus aureus; experiment: Antibacterial activity against Staphylococcus aureus after 24 hrs by twofold serial dilution method
Method in brief: (§1)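 Compounds dissolved in DMSO as 1 mg/mL stock. Seeded nutrient broth prepared from 24 h nutrient agar cultures, adjusted by plate count. Final inoculum 10⁵ cfu/mL at pH 7.4. First dilution was 0.4 mL stock in 1.6 mL seeded broth, then serial twofold through six dilutions. Seeded-broth-only tubes served as controls. Incubated at 37 °C; MIC read visually at 24 h.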

[2] = tested on: Aspergillus flavus; experiment: Antifungal activity against Aspergillus flavus after 1 to 7 days by twofold serial dilution method
Method in brief: (§2)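 Test compounds were made as 1 mg/mL DMSO stocks. Spores from 1–7 day Sabouraud agar slants were suspended in Sabouraud dextrose broth at pH 5.6. Final inoculum 1.1–1.5×10² cfu/mL. First dilution was 0.4 mL stock plus 1.6 mL seeded broth, followed by six twofold serial dilutions. Controls held seeded broth only. Incubated at 28 °C; MIC read visually after 72–96 h.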

[3] = tested on: Rhizopus; experiment: Antifungal activity against Rhizopus after 1 to 7 days by twofold serial dilution method; method in brief: as §2
[4] = tested on: Mucor; experiment: Antifungal activity against Mucor after 1 to 7 days by twofold serial dilution method; method in brief: as §2
[5] = tested on: Klebsiella pneumoniae; experiment: Antibacterial activity against Klebsiella pneumoniae after 24 hrs by twofold serial dilution method; method in brief: as §1
[6] = tested on: Escherichia coli; experiment: Antibacterial activity against Escherichia coli after 24 hrs by twofold serial dilution method; method in brief: as §1
[7] = tested on: Pseudomonas; experiment: Antibacterial activity against Pseudomonas after 24 hrs by twofold serial dilution method; method in brief: as §1
[8] = tested on: Nannizzia gypsea; experiment: Antifungal activity against Microsporum gypseum after 1 to 7 days by twofold serial dilution method; method in brief: as §2
[9] = tested on: Vibrio cholerae; experiment: Antibacterial activity against Vibrio cholerae after 24 hrs by twofold serial dilution method

SMILES | MIC [1] [µg/mL] | MIC [2] [µg/mL] | MIC [3] [µg/mL] | MIC [4] [µg/mL] | MIC [5] [µg/mL] | MIC [6] [µg/mL] | MIC [7] [µg/mL] | MIC [8] [µg/mL] | MIC [9] [µg/mL]
Cc1ccc(-c2cc(-c3ccccc3)nc(NC(=O)CN3CCOCC3)n2)cc1 | 50 (≈ 129 µM) | 100 (≈ 257 µM) | 50 (≈ 129 µM) | 50 (≈ 129 µM) | 100 (≈ 257 µM) | 50 (≈ 129 µM) | 50 (≈ 129 µM) | 50 (≈ 129 µM) | 100 (≈ 257 µM)
OC(Cn1cncn1)(Cn1cncn1)c1ccc(F)cc1F [FLUCONAZOLE] | – | 50 (≈ 163 µM) | 25 (≈ 81.6 µM) | 25 (≈ 81.6 µM) | – | – | – | 25 (≈ 81.6 µM) | –
O=C(CN1CCOCC1)Nc1nc(-c2ccc(F)cc2)cc(-c2ccc(F)cc2)n1 | 100 (≈ 244 µM) | 12.5 (≈ 30.5 µM) | 6.25 (≈ 15.2 µM) | 6.25 (≈ 15.2 µM) | 50 (≈ 122 µM) | 6.25 (≈ 15.2 µM) | 6.25 (≈ 15.2 µM) | 100 (≈ 244 µM) | 50 (≈ 122 µM)
O=C(O)c1cn(C2CC2)c2cc(N3CCNCC3)c(F)cc2c1=O [CIPROFLOXACIN] | – | – | – | – | – | 25 (≈ 75.4 µM) | 25 (≈ 75.4 µM) | – | 50 (≈ 151 µM)
COc1ccc(-c2cc(-c3ccccc3)nc(NC(=O)CN3CCOCC3)n2)cc1 | 50 (≈ 124 µM) | 100 (≈ 247 µM) | 100 (≈ 247 µM) | 200 (≈ 494 µM) | 100 (≈ 247 µM) | 200 (≈ 494 µM) | 50 (≈ 124 µM) | 100 (≈ 247 µM) | 100 (≈ 247 µM)
O=C(CN1CCOCC1)Nc1nc(-c2ccccc2)cc(-c2ccc(F)cc2)n1 | 200 (≈ 510 µM) | 6.25 (≈ 15.9 µM) | 100 (≈ 255 µM) | 50 (≈ 127 µM) | 6.25 (≈ 15.9 µM) | 50 (≈ 127 µM) | 100 (≈ 255 µM) | 200 (≈ 510 µM) | 50 (≈ 127 µM)
Cc1ccc(-c2cc(-c3ccc(F)cc3)nc(NC(=O)CN3CCOCC3)n2)cc1 | 12.5 (≈ 30.8 µM) | 200 (≈ 492 µM) | 50 (≈ 123 µM) | 100 (≈ 246 µM) | 50 (≈ 123 µM) | 50 (≈ 123 µM) | 100 (≈ 246 µM) | 12.5 (≈ 30.8 µM) | 12.5 (≈ 30.8 µM)
O=C(CN1CCOCC1)Nc1nc(-c2ccccc2)cc(-c2ccccc2)n1 | 200 (≈ 534 µM) | 200 (≈ 534 µM) | 100 (≈ 267 µM) | 100 (≈ 267 µM) | 50 (≈ 134 µM) | 200 (≈ 534 µM) | 100 (≈ 267 µM) | 200 (≈ 534 µM) | 200 (≈ 534 µM)
COc1ccc(-c2cc(-c3ccc(C)cc3)nc(NC(=O)CN3CCOCC3)n2)cc1 | 100 (≈ 239 µM) | 100 (≈ 239 µM) | 12.5 (≈ 29.9 µM) | 50 (≈ 119 µM) | 50 (≈ 119 µM) | 200 (≈ 478 µM) | 50 (≈ 119 µM) | 50 (≈ 119 µM) | 12.5 (≈ 29.9 µM)
COc1ccc(-c2cc(-c3ccc(F)cc3)nc(NC(=O)CN3CCOCC3)n2)cc1 | 200 (≈ 473 µM) | 6.25 (≈ 14.8 µM) | 200 (≈ 473 µM) | 6.25 (≈ 14.8 µM) | 100 (≈ 237 µM) | 50 (≈ 118 µM) | 6.25 (≈ 14.8 µM) | 100 (≈ 237 µM) | 100 (≈ 237 µM)

From ChEMBL document CHEMBL1157038, “Synthesis and in vitro microbiological evaluation of an array of biolabile 2-morpholino-N-(4,6-diarylpyrimidin-2-yl)acetamides” (2010)
